# An excerpt weighted towards active compounds, which were near 1.8% of everything screened.
# CHRM5 antagonist = human M5 muscarinic receptor antagonists, primary screen, CHO cells, Fluo-8 calcium fluorescence; Muscarinic acetylcholine receptor M5 (Homo sapiens), P08912; CHO-hM5 cells, ACh EC80; inhibition, % at 3 µM; 360,000 compounds, 0.59% hits; AID 624040, 2012;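 active = inhibition above a per-plate cutoff, the mean of that plate's test compounds plus 3 SD, cut at about 27% in these data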;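 also: 0% = acetylcholine EC80 with DMSO and 100% = DMSO without agonist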
# M4 antag = human M4 muscarinic receptor antagonists, primary screen, CHO cells, Fluo-8 calcium fluorescence; CHO-hM4 cells, ACh EC80; 360,000 compounds, 0.73% hits; AID 624125, 2012; Muscarinic acetylcholine receptor M4 (Homo sapiens), P08173; inhibition, % at 3 µM;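 active = inhibition above its plate's cutoff, the mean inhibition of sample wells plus 3 SD, cut at about 27% in these data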;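 also: 0% = acetylcholine EC80 with DMSO and 100% = DMSO without agonist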
# Target sequence (P08173 whole entry, looked up): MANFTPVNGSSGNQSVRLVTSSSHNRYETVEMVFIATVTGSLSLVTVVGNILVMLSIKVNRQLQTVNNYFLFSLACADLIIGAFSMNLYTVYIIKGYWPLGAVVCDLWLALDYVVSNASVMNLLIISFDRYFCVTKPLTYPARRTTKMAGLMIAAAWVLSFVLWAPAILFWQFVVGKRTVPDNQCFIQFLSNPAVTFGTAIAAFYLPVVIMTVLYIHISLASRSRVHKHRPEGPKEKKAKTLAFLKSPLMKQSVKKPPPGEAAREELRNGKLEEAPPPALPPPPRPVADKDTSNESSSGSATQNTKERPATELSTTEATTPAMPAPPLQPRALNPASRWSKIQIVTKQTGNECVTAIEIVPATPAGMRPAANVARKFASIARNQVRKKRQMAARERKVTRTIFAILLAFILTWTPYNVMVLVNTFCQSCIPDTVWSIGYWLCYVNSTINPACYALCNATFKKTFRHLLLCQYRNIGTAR
# M4 ag = human M4 muscarinic receptor agonists, primary screen, CHO-K1 cells, Fluo-8 calcium fluorescence | Muscarinic acetylcholine receptor M4 (Homo sapiens), P08173 | CHO-K1 hM4/Gqi5; vehicle 0%, full acetylcholine response 100% | activation, % at 3 µM | 360,000 compounds, 0.14% hits | AID 624127, 2012;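 active = activation above the run mean over all test wells plus 3 SD, cut at about 32% in these data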;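 also: peak over basal fluorescence ratio per well then scaled between controls; 0% = DMSO wells and 100% = acetylcholine at EC100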
# M5 PAM = human M5 muscarinic receptor positive allosteric modulators, primary screen, CHO-K1 cells, Fluo-8 calcium fluorescence; CHO-K1 hM5, ACh EC20 PAM; 0% = ACh EC20, 100% = ACh EC100; activation, % at 3 µM; AID 624038, 2012; 360,000 compounds, 0.3% hits;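 active = activation above the run cutoff, the mean activation of all test compounds plus 3 SD, cut at about 18% in these data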
#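 System – CHO-K1 hM5 cells · Compound – 3 µM, single dose · Incubation – compound preincubation 140 s before EC20 acetylcholine addition · Technique – Fluo-8 calcium fluorescence · Measure – Max/basal fluorescence ratio as % of EC20–EC100 ACh window · Benchmarks – low control EC20 acetylcholine (0%), high control EC100 acetylcholine (100%) · Replication – singlicate, one well per test compound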
# CHRM4 PAM = human M4 muscarinic receptor positive allosteric modulators, primary screen, CHO-K1 cells, Fluo-8 calcium fluorescence; Muscarinic acetylcholine receptor M4 (Homo sapiens), P08173; CHO-K1 hM4/Gqi5, ACh EC20; 0% = ACh EC20, 100% = maximal ACh; activation, % at 3 µM; 360,000 compounds, 0.4% hits; AID 624126, 2012;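 active = activation above its plate's cutoff, the mean activation of sample wells plus 3 SD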
# M5 ag = human M5 muscarinic receptor agonists, primary screen, CHO-K1 cells, Fluo-8 calcium fluorescence; Muscarinic acetylcholine receptor M5 (Homo sapiens), P08912; CHO-K1 hM5 cells; 0% DMSO wells, 100% maximal acetylcholine response; activation, % at 3 µM; 360,000 compounds, 0.19% hits;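 active = activation above the run's mean over test compounds plus 3 SD, cut at about 23% in these data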;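 also: signal is peak over basal fluorescence ratio across the kinetic read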
# Active calls of the source: *.
SMILES,CHRM5 antagonist,M4 antag,M4 ag,M5 PAM,CHRM4 PAM,M5 ag
O=C1/C(=C/c2ccccc2)CCc2ccc(Cl)nc21,15,-3,-1,5,0,-4
COc1cc(-c2nc3ccc(C)cn3c2NCc2ccccc2)ccc1SC1CCCCC1,5,8,3,-14,-1,2
COC(=O)[C@]12CCCCC=C1N(CCC1=CCCCC1)C(=O)[C@H](CC(=O)NCC13CC4CC(CC(C4)C1)C3)C2,-11,-3,-1,1,-4,1
CCOC(=O)C1=C(COC(=O)C(CC)Oc2ccccc2)NC(=O)NC1C (stereo not given),-3,-3,8,4,-8,0
Cc1cc(C)c(CSc2ncc(-c3ccc([N+](=O)[O-])cc3)[nH]2)c(C)c1,19,36*,4,-14,-13,-3
CCOCCc1nnc(NC(=O)Cc2ccccc2)s1,-5,0,-1,5,12,3
CCOc1cccc(-c2c(C(=O)N/N=C/c3cccnc3)nnn2-c2nonc2N)c1,-6,-2,5,3,7,3
N#CC(C#N)=C1C=CC=CN1/C(=C\c1ccco1)C(=O)c1ccc(Br)cc1,25,69*,6,-8,-14,-5
O=C(Nc1ccncc1)c1ccc(-c2ccccc2)cc1,33*,20,14,-29,-12,5
O=C(CSCc1ccc(F)cc1)N1CCN(c2ccc(F)cc2)CC1,13,-1,3,-15,-12,-7
Cc1ccc2c(c1)C(c1ccccc1)N(C(=O)CC(C)C)CC(=O)N2 (stereo not given),11,-4,14,-14,-8,0
CCCCOCCCNC(=O)C[C@@H]1C[C@@]2(C(=O)OC)CC(C)(C)CC=C2N(Cc2cccc3ccccc23)C1=O,10,-3,3,-1,3,2
N#Cc1ccc(C(=O)NCC2CCCCC2)cc1,9,8,16,-8,-12,1
CCN(CC)c1ccc2nc3ccccc3[n+](CC)c2c1,-5,27*,0,6,-14,-22
Cc1cc(S(=O)(=O)NCc2ccccc2)ccc1OCC(=O)NCc1ccccn1,30*,-9,4,-9,0,-3
O=C(CN1C(=O)CCC1=O)Nc1ccc(Br)cc1,-5,-15,0,-10,3,-5
OCCN1CCN(CC/C=C2/c3ccccc3Sc3ccc(C(F)(F)F)cc32)CC1,9,4,7,-6,-13,1
CCCCCCCCn1ccc(=N)cc1,-26,-12,0,20*,-3,-13
CN1CCC(=C2c3ccccc3CC(=O)c3sccc32)CC1,98*,72*,6,-19,-17,0
O=C(c1ccccc1)N1CCCc2ccccc21,-11,-2,1,10,1,-2
COc1ccc(NC(=O)NC2CCCCCCC2)cc1OC,-2,4,3,22*,17,-1
O=C(O)CSCC(=O)NCc1ccc(Cl)cc1,5,-14,2,-1,28*,0
Cc1cnc(NC(=O)NCC2CCCC(CNC(=O)Nc3ncc(C)s3)C2)s1 (stereo not given),17,9,20,27*,48*,2
CCn1c(SCC(=O)c2cc(OC)ccc2OC)nnc1-c1ccncc1,1,10,-1,4,2,2
CCOc1ccc(NS(=O)(=O)c2cc(OCC(N)=O)c(C)cc2Cl)cc1,6,4,2,7,27*,4
SMILES,CHRM5 antagonist,M4 antag,M4 ag,M5 PAM,CHRM4 PAM,M5 ag
COc1cccc(CN2CCNC(=O)C2CC(=O)N(C)CC2CCOCC2)c1OC (stereo not given),-10,-19,2,2,3,-1
Nc1nc(NCC2CCCO2)nc(Nc2cccc(Cl)c2)c1[N+](=O)[O-] (stereo not given),-1,1,1,8,5,5
COc1ccc(CNCCc2ccc(Cl)cc2)cc1OCc1ccccc1,17,12,20,-17,-11,12
CC1(C(=O)O)CCCN1C(=O)c1cccc(F)c1 (stereo not given),10,-10,0,0,3,2
CN(C)c1ccc(/C=C/C(=O)c2c(O)c3ccccc3oc2=O)cc1,18,6,6,-11,-13,26*
CC1=NN(c2ccccc2)C(=O)/C1=C\C=C1/N(C)c2ccccc2C1(C)C,18,-4,25,-16,-10,36*
COC(=O)c1cccc(F)c1C(=O)c1cccc2ccccc12,3,18,-2,-37,-13,-11
COc1ccccc1NC(=S)N1CCN(c2ccccc2F)CC1,4,1,0,-1,3,-1
Cc1cc(C)n2nc(SCCOc3ccccc3)nc2n1,5,-22,2,3,21*,1
COc1ccc(CCNc2ncnc3c2oc2ccccc23)cc1OC,50*,26,21,-16,-21,7
COC1=C(OC)c2ccccc2C(C(=O)O)N/C1=C(/C)Nc1ccncc1 (stereo not given),0,29*,1,0,-4,-2
CC1OC(CC(=O)O)CC2=C1C(=O)c1c(O)cccc1C2=O (stereo not given),49*,36*,6,0,8,23
CC(C)(C)c1ccc(S(=O)(=O)N2CCC(O)(c3ccc(Cl)cc3)CC2)cc1,30*,19,12,-32,-53,-17
CCOc1cc(CNCCc2ccc(S(N)(=O)=O)cc2)cc(Cl)c1OCc1ccccc1,21,46*,30,-19,-5,14
Cc1ccc(SCc2[nH]nc3c2C2(C(=O)Nc4ccc([N+](=O)[O-])cc42)C(C#N)=C(N)O3)cc1 (stereo not given),-5,1,2,25*,51*,-2
Cc1ccc([N+](=O)[O-])cc1S(=O)(=O)NCCc1c(C)[nH]c2c(C)cccc12,19,28*,4,-6,-6,2
CC1(C(=O)NS(=O)(=O)c2ccc(Cl)cc2)CCN1C(=O)C1(c2ccc(Cl)cc2)CCC1 (stereo not given),9,-6,-1,-3,2,0
